Measurements as given in PubChem BioAssay.
Active and inactive are the calls of the source.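 The calls were made as follows, unless noted: active = viability at or under a set limit in both replicates, limit being median viability minus 3 SD (cut at about 48% in these data, passing the limit was not always enough); inconclusive = at or under the limit in just one replicate; inactive = at or above the limit in both replicates.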

Tests used:
[1] = reduced viability of SK-BR-3 breast cancer cells – cell-based, 24 h, human, pilot screen (AID 572;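 active = viability at or below 10% of carrier control in both of two separate runs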;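 also: compound exposure lasted between 18 and 24 h rather than exactly 24 h; 100% = carrier-treated control wells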); conditions: SK-BR-3 viability, CellTiter-Glo luminescence, at 10 µM, stronger effect = lower value
[2] = HUVEC growth inhibition – cell-based, human, primary screen (AID 575;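 active = viability at or below 30% in both replicate assays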;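 also: 100% = median of untreated cell wells with 0.1% DMSO on each plate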); conditions: HUVEC proliferation, CellTiter-Glo luminescence, 72 h; at 10 µM; stronger effect = lower value
Summary of the method: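 Timing: 72 h treatment at 37 °C; material: HUVEC primary cells; technique: CellTiter-Glo luminescence measuring cellular ATP; controls: vehicle and MePR control wells; measure: percent of median DMSO-control luminescence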

[3] = H69AR cell proliferation blockers – human, duplicate replicates, primary screen (AID 580); conditions: H69AR lung tumor cells viability, ATP luminescence, 72 h; at 10 µM; stronger effect = lower value;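 also: 100% = mean luminescence of untreated wells and 0% = no signal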
[4] = MRP1 drug-resistance reversers in H69AR cells – cell-based, doxorubicin co-treatment, pilot screen (AID 601;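 active = viability loss from added drug above about 55%, and viability with drug at most 40%, in both replicates, limit read from the data, passing the limit was not always enough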); conditions: CellTiter-Glo, 72 h, at 10 µM; for differential viability (reversal): stronger effect = higher value
[5] = yeast transport mutant growth inhibition pilot in 384-well plates, post-Golgi transport modulator project (AID 636; in the data active = inhibition above about 31%); conditions: absorbance 615 nm, about 18 h, stronger effect = higher value
[6] = growth suppression of yeast trafficking mutant, preliminary HTS, modulators of trafficking downstream of Golgi apparatus project, 1536-format plate, OD 615 nm (AID 637; in the data active = inhibition above about 30%); conditions: yeast transport mutant growth, absorbance 615 nm, 18 h; stronger effect = higher value
[7] = H69AR cells + 2 uM doxorubicin, measured here: viability with 2 uM doxorubicin, stronger effect = lower value
[8] = H69AR cells, compound alone cytotoxicity

Structure (SMILES) | viability [1] | viability [2] | viability [3] | differential viability (reversal) ([4]; H69AR cells + 2 uM doxorubicin) | viability [4, 7] [%] | viability [4, 8] [%] | inhibition [5] | inhibition [6]
CCc1nnc(NC(=O)C2Cc3ccccc3CN2S(=O)(=O)c2cccs2)s1 (stereo not drawn) | 109% (inactive) | 89% (inactive) | 68.1% (inactive) | -16.4% (inactive) | 84.5 | 68.1 | -2.34% (inactive) | -3.28% (inactive)
O=C(Cn1[nH]c(=O)c2ccccc2c1=O)OCC(=O)N1CCCc2ccccc21 | 90% (inactive) | 101% (inactive) | 102% (inactive) | 13.7% (inactive) | 88.7 | 102 | -5.73% (inactive) | -2.55% (inactive)
CCCC(=O)Nc1nnc(CC(=O)N2CCCC2)s1 | 90% (inactive) | 113% (inactive) | 96.9% (inactive) | 7.37% (inactive) | 89.5 | 96.9 | -9.73% (inactive) | -5.27% (inactive)
COCCn1c(-c2ccco2)nc2nc3ccccc3nc21 | 99.5% (inactive) | 99.1% (inactive) | 77.3% (inactive) | -2.21% (inactive) | 79.6 | 77.3 | -8.27% (inactive) | 3.28% (inactive)
Cc1ccc(Cl)cc1N1CCN(C(=O)CN2C(=O)c3cccc4cccc2c34)CC1 | 94.5% (inactive) | 66.6% (inactive) | 72.1% (inactive) | -4.18% (inactive) | 76.3 | 72.1 | -4.42% (inactive) | 3.65% (inactive)
CCOCCCNC(=O)C1CCC(CNS(=O)(=O)c2cccc3nsnc23)CC1 (stereo not drawn) | 102% (inactive) | 84.6% (inactive) | 88.3% (inactive) | -5.31% (inactive) | 93.6 | 88.3 | 0% (inactive) | -4.92% (inactive)
COc1ccccc1NC(=O)C(C)NS(=O)(=O)c1ccc(F)cc1 (stereo not drawn) | 141% (inactive) | 89.5% (inactive) | 89.2% (inactive) | 0.595% (inactive) | 88.6 | 89.2 | -5.58% (inactive) | 0% (inactive)
CCOC(=O)C1CCN(C(C)=C2C(=O)c3ccccc3C2=O)CC1 | 98% (inactive) | 110% (inactive) | 105% (inactive) | 10.4% (inactive) | 94.6 | 105 | -4.66% (inactive) | 7.26% (inactive)
CCOc1cccc2cc(C(=O)N3CCN(C/C=C/c4ccccc4)CC3)c(=O)oc12 | 89% (inactive) | 106% (inactive) | 91.4% (inactive) | 22.8% (inactive) | 68.6 | 91.4 | -5.68% (inactive) | -4.73% (inactive)
C=CCn1c(=O)c2ccccc2n2c(SC(C)C(=O)Nc3nc(-c4ccccc4)cs3)nnc12 (stereo not drawn) | 66% (inactive) | 65.7% (inactive) | 79.6% (inactive) | -2.34% (inactive) | 81.9 | 79.6 | 2.6% (inactive) | 5.41% (inactive)
Cc1ccc2c(c1)CCCN2C(=O)c1ccc2c(c1)OCO2 | 48% (inactive) | 108% (inactive) | 101% (inactive) | -8.85% (inactive) | 110 | 101 | -8.63% (inactive) | -6.18% (inactive)
Cc1ccc2nc3c(cc2c1)CN(Cc1ccco1)C(=NCC1CCCO1)S3 (stereo not drawn) | 100% (inactive) | 65.6% (inactive) | 7.64% (active) | -1.93% (inactive) | 9.57 | 7.64 | 9.33% (inactive) | -0.18% (inactive)
Cc1ccc(NC(=O)c2ccco2)c(NC(=O)CN2C(=O)c3ccccc3C2=O)c1 | 97% (inactive) | 110% (inactive) | 87.6% (inactive) | -18.2% (inactive) | 106 | 87.6 | -0.41% (inactive) | 3.27% (inactive)
Cc1cc(C(=O)CSc2nnc(-c3ccccc3)n2C)c(C)n1C | 83% (inactive) | 107% (inactive) | 95.5% (inactive) | -3% (inactive) | 98.5 | 95.5 | 1.78% (inactive) | 0.73% (inactive)
COc1cccc(Nc2nnc(SCC(=O)N3CC(C)OC(C)C3)s2)c1 (stereo not drawn) | 92% (inactive) | 75.3% (inactive) | 102% (inactive) | 2.69% (inactive) | 99.1 | 102 | -2.4% (inactive) | -0.36% (inactive)
COc1ccccc1CN1CC(C(=O)NCc2cccnc2)CC1=O (stereo not drawn) | 134% (inactive) | 95.5% (inactive) | 91.5% (inactive) | 2.3% (inactive) | 89.2 | 91.5 | -2.99% (inactive) | 3.77% (inactive)
Cc1csc(NC(=O)c2cccs2)n1 | 119% (inactive) | 93.9% (inactive) | 89.7% (inactive) | 3.83% (inactive) | 85.8 | 89.7 | -1.43% (inactive) | 1.48% (inactive)
C=CCOC(=O)C1=C(C)NC(=O)NC1c1cn(-c2ccccc2)nc1-c1cccs1 (stereo not drawn) | 119% (inactive) | 81.9% (inactive) | 91% (inactive) | -3.71% (inactive) | 94.7 | 91 | -6.49% (inactive) | 1.09% (inactive)

Structure (SMILES) | viability [1] | viability [2] | viability [3] | differential viability (reversal) ([4]; H69AR cells + 2 uM doxorubicin) | viability [4, 7] [%] | viability [4, 8] [%] | inhibition [5] | inhibition [6]
O=C1c2ccccc2C(=O)N1c1cccc(-c2nc3ccccc3o2)c1 | 114% (inactive) | 72.5% (inactive) | 111% (inactive) | 7.94% (inactive) | 103 | 111 | -4.13% (inactive) | -3.09% (inactive)
CCCC(=O)Nc1cnc(NC(=O)c2cccc(F)c2)cc1C | 86% (inactive) | 90.3% (inactive) | 88.7% (inactive) | 6.15% (inactive) | 82.6 | 88.7 | 2.47% (inactive) | 2.95% (inactive)
O=C(Nc1ccc(Cl)c(C(F)(F)F)c1)N1CCCC(O)C1 (stereo not drawn) | 98% (inactive) | 107% (inactive) | 105% (inactive) | 20.9% (inactive) | 83.6 | 105 | -0.78% (inactive) | -6.23% (inactive)
C=CCC1(O)C(=O)Nc2ccccc21 (stereo not drawn) | 93% (inactive) | 108% (inactive) | 98.2% (inactive) | 18.9% (inactive) | 79.4 | 98.2 | -5.2% (inactive) | 1.82% (inactive)
Cc1ccc2c(c1C)NC(=O)C2(O)CC(=O)c1ccc2c(c1)OCO2 (stereo not drawn) | 88% (inactive) | 83.2% (inactive) | 88% (inactive) | -5.94% (inactive) | 94 | 88 | -1.1% (inactive) | 2.9% (inactive)
Cc1nc(NC2=NCN(CCCN3CCOCC3)CN2)nc2c(C)cccc12 | 158% (inactive) | 67.4% (inactive) | 53.4% (inactive) | -12.3% (inactive) | 65.8 | 53.4 | -4.34% (inactive) | 0.16% (inactive)
O=C(COC(=O)C12CC3CC(CC(C3)C1)C2)NCc1ccco1 | 101% (inactive) | 98.5% (inactive) | 64.6% (inactive) | -21.4% (inactive) | 86 | 64.6 | -4.16% (inactive) | -3.93% (inactive)
COc1cc2c(cc1OC)CN(CC(=O)Nc1cccc(C)c1)CC2 | 117% (inactive) | 90.4% (inactive) | 93.1% (inactive) | 9.21% (inactive) | 83.9 | 93.1 | 0.14% (inactive) | -7.9% (inactive)
Cc1cc(N2CCN(C3CCCC3)CC2)n2c(nc3ccccc32)c1C#N | 78% (inactive) | 96.8% (inactive) | 91.4% (inactive) | 28.1% (inactive) | 63.3 | 91.4 | -2.19% (inactive) | 2.42% (inactive)
c1ccc(Cn2nnnc2CN2CCCC2)cc1 | 112% (inactive) | 101% (inactive) | 99.4% (inactive) | 2.88% (inactive) | 96.5 | 99.4 | -6.3% (inactive) | 0.48% (inactive)
O=C(C1CCCO1)N1CCN(S(=O)(=O)c2ccccc2)CC1 (stereo not drawn) | 79% (inactive) | 98.1% (inactive) | 99.1% (inactive) | -6.22% (inactive) | 105 | 99.1 | -6.3% (inactive) | 3.27% (inactive)
COc1ccc(-n2c(SCC(N)=O)nc3sc4c(c3c2=O)CCN(C)C4)cc1 | 126% (inactive) | 93.5% (inactive) | 101% (inactive) | -9.52% (inactive) | 111 | 101 | 6.16% (inactive) | -1.94% (inactive)
CCOCCCNC(=O)C1CC(=O)N(C2CCCC2)C1 (stereo not drawn) | 98% (inactive) | 97.7% (inactive) | 94.6% (inactive) | 4.13% (inactive) | 90.5 | 94.6 | -0.91% (inactive) | 1.15% (inactive)
Cc1ccc(S(=O)(=O)N2CCN(c3nc(C)nc4sc(C)c(C)c34)CC2)cc1 | 95% (inactive) | 108% (inactive) | 99.5% (inactive) | -2.76% (inactive) | 102 | 99.5 | -3.73% (inactive) | -0.73% (inactive)
CCn1c(SCC(=O)Nc2ccc3c(c2)OCO3)nnc1-c1ccccc1O | 96% (inactive) | 92% (inactive) | 101% (inactive) | 13.5% (inactive) | 87.2 | 101 | -1.69% (inactive) | -0.33% (inactive)
O=C(CSc1oc(-c2ccco2)nc1S(=O)(=O)c1ccccc1)NCC1CCCO1 (stereo not drawn) | 97% (inactive) | 99.7% (inactive) | 86.5% (inactive) | 5.96% (inactive) | 80.5 | 86.5 | 4.66% (inactive) | -0.16% (inactive)
CCOCCn1c(CN2CCC(Cc3ccccc3)CC2)nc2c1c(=O)n(C)c(=O)n2C | 61% (inactive) | 89.7% (inactive) | 87.7% (inactive) | 29.8% (inactive) | 58 | 87.7 | -8.22% (inactive) | 3.55% (inactive)
COc1ccccc1N1CCN(CC(O)COc2cccc3ccccc23)CC1 (stereo not drawn) | 83% (inactive) | 74.9% (inactive) | 77.4% (inactive) | -13.3% (inactive) | 90.7 | 77.4 | -1.3% (inactive) | -1.5% (inactive)
